Series [1] in a line: Relaxation of KCl-induced contraction in guinea pig terminal ilea assessed as reduction of contraction force at 100 uM. The format is functional, Cavia porcellus. On the set-up: scale not given: the % may be the effect or the level left. In short, it runs like this: (§1)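 Precontracted with 60 mM KCl at a resting tension of 4.9 mN. After a 45 min control period, compound (1–100 µM) was added cumulatively to steady state. Isometric force was recorded as % decrease; IC₅₀ from 4–6 experiments, mean ± SEM.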

Series [2] is described as follows: Toxicity in guinea pig heart muscle. The format is tissue-based, Cavia porcellus, Muscle tissue. In outline: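 Guinea pig heart muscle in oxygenated Krebs–Henseleit at 35 °C. Isometric contraction force was measured in electrically stimulated papillary muscles (Purkinje fibres removed, diameter <0.87 mm). Chronotropic effect was measured as spontaneous activity of isolated right atria. Compounds were added cumulatively. Paired Student's t-test.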

The nature of series [3]: Spasmolytic activity in guinea pig terminal ilea relative to resveratrol. The format is functional, Cavia porcellus. In short, it runs like this:
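Ileal IC₅₀ was measured as for the KCl-precontracted (60 mM) guinea pig terminal ileum with cumulative dosing up to 100 µM. It is expressed as a potency index relative to resveratrol.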

Series [4] can be described thus: Spasmolytic activity in guinea pig terminal ilea. Type of series: functional, Cavia porcellus. In outline:
as §1

Series [5] is described as follows: Toxicity in guinea pig vascular smooth muscle. The format is tissue-based, Cavia porcellus, Muscle tissue. In outline: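 Guinea pig aortic rings in oxygenated Krebs–Henseleit at 35 °C, contracted with 90 mM KCl. Compound was added cumulatively up to 100 µM, and relaxation of isometric contraction force was recorded.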
Series [6] can be described thus: Relaxation of KCl-induced contraction in guinea pig terminal ilea assessed as reduction of contraction force at 30 uM. On the set-up: scale not given: the % may be the effect or the level left. The format is functional, Cavia porcellus. In outline:
as §1

What is called pIC50 is −log10 of the IC50, conventionally taken in molar units.

pIC50: −log10 of the molar value.

In the case of `O=C(Nc1c(F)cc(F)cc1F)c1ccc(F)cc1`, the Activity in series [1] is recorded as 28.35%; in series [2], “Non-toxic”; in series [3] it was 0.57; in series [5] it was “Non-toxic”. The compound further gave a pIC50 in series [4] of 4.38.

As to `O=C(Nc1c(F)cc(F)cc1F)c1cc([N+](=O)[O-])cc([N+](=O)[O-])c1`, the Activity is reported as 25.66% in series [1], “Non-toxic” in series [2], 0.74 in series [3] and “Non-toxic” in series [5]. Moreover, in series [4], the pIC50 is 4.49.

With `O=C(Nc1c(F)cc(F)cc1F)c1cc(F)cc(F)c1`, the Activity is 9% in series [1], “Non-toxic” in series [2], 0.92 in series [3] and “Non-toxic” in series [5]. In addition, the pIC50 in series [4] was 4.59.

With `O=C(Nc1ccc(F)cc1F)c1cc(F)cc(F)c1`, the Activity in series [1] is recorded as 51.13%; in series [2] it was “Non-toxic”; in series [3], over 0.24; in series [5] it was “Non-toxic”. The compound also gave a pIC50 in series [4] of under 4.00.

As to `COc1cc(NC(=O)c2cc(F)cc(F)c2)cc(OC)c1OC`, the Activity in series [1] is given as 22.87%; in series [2], “Non-toxic”; in series [3], 0.87; in series [5], “Non-toxic”. In addition, the pIC50 in series [4] was 4.56.

With `COc1cc(NC(=O)c2ccc(OC(F)(F)F)cc2)cc(OC)c1`, the Activity in series [1] was 11.99%; in series [2] it was “Non-toxic”; in series [3], 3.2; in series [5], “Non-toxic”. Moreover, in series [4], the pIC50 was 5.12.

On to `CSc1ccc(NC(=O)c2cc(F)cc(F)c2)cc1`, for which the Activity result was “Non-toxic” in series [2], 7.39 in series [3], “Non-toxic” in series [5] and 2.8% in series [6]. In series [4], the negative-log IC50 (pIC50) was 5.49.

For the compound `CN(C)c1ccc(NC(=O)c2cc(F)cc(F)c2)cc1`, the Activity in series [1] is recorded as 23.93%; in series [2], “Non-toxic”; in series [3] it was 0.8; in series [5] it was “Non-toxic”. This compound also showed a pIC50 in series [4] of 4.52.

As to `O=C(Nc1cc(F)cc(F)c1)c1ccc(F)cc1`, the Activity in series [1] is 1.66%; in series [2], “Non-toxic”; in series [3], 2.82; in series [5], “Non-toxic”. The compound also gave a pIC50 in series [4] of 5.07.

As for `Oc1ccc(/C=C/c2cc(O)cc(O)c2)cc1` [RESVERATROL], in series [3], the Activity is recorded as 1. The compound also gave a pIC50 in series [4] of 4.62.

In the case of `O=C(Nc1ccc(F)cc1)c1cc(F)cc(F)c1`, the Activity was 30.55% in series [1], “Non-toxic” in series [2], 1.14 in series [3] and “Non-toxic” in series [5]. The compound also had a pIC50 in series [4] of 4.68.

Source of the values: ChEMBL document CHEMBL1150382, “Benzanilides with spasmolytic activity: chemistry, pharmacology, and SAR” (Bioorg Med Chem, 2008).
